pEC50, pIC50: −log10 of the molar value. Active and inactive are the calls of the source. The rule behind the calls is not given here.
Key:
Histone deacetylase 3 = Histone deacetylase 3 (Homo sapiens, UniProt O15379); assay: Inhibition of human recombinant HDAC3 using acetyllysine tripeptide coupled with 7-amino-4-methylcoumarin as substrate by fluorescence assay
Histone deacetylase 2 = Histone deacetylase 2 (Homo sapiens, UniProt Q92769); assay: Inhibition of human recombinant HDAC2 using acetyllysine tripeptide coupled with 7-amino-4-methylcoumarin as substrate by fluorescence assay
Chain of Histone deacetylase 2 (Q92769 whole entry): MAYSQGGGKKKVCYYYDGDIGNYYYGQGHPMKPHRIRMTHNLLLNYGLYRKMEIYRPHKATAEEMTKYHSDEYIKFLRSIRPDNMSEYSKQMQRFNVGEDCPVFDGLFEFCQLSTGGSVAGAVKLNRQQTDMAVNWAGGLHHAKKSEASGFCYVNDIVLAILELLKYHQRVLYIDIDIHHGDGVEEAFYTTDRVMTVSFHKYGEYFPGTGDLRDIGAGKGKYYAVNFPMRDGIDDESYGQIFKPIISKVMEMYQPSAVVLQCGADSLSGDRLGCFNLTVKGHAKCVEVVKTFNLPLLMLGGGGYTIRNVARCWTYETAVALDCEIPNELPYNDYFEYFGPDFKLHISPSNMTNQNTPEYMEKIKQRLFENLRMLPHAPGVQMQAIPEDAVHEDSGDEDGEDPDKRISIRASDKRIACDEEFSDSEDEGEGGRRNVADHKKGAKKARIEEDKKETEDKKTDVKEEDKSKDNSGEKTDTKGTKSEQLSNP

Histone deacetylase 1 = Histone deacetylase 1 (Homo sapiens, UniProt Q13547); assay: Inhibition of human recombinant HDAC1 using acetyllysine tripeptide coupled with 7-amino-4-methylcoumarin as substrate by fluorescence assay
Chain of Histone deacetylase 1 (Q13547 whole entry): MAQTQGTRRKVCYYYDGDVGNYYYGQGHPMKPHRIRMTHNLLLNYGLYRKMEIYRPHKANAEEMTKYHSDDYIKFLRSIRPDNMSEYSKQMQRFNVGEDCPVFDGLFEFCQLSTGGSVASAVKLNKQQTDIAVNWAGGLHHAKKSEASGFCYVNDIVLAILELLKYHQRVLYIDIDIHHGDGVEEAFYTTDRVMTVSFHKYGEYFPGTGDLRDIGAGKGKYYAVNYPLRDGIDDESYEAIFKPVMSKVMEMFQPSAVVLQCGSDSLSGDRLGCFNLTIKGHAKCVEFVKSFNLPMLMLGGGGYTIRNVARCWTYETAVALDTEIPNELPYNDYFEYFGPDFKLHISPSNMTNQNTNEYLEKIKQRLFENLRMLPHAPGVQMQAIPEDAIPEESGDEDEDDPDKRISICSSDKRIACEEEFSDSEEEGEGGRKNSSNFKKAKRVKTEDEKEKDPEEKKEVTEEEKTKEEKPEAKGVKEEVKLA

[1] = molecular target: Histone deacetylase 5 (Homo sapiens) (UniProt Q9UQL6); assay: Inhibition of human recombinant HDAC5 using acetyllysine tripeptide coupled with 7-amino-4-methylcoumarin as substrate by fluorescence assay
Chain of Histone deacetylase 5 (Homo sapiens) (Q9UQL6 whole entry): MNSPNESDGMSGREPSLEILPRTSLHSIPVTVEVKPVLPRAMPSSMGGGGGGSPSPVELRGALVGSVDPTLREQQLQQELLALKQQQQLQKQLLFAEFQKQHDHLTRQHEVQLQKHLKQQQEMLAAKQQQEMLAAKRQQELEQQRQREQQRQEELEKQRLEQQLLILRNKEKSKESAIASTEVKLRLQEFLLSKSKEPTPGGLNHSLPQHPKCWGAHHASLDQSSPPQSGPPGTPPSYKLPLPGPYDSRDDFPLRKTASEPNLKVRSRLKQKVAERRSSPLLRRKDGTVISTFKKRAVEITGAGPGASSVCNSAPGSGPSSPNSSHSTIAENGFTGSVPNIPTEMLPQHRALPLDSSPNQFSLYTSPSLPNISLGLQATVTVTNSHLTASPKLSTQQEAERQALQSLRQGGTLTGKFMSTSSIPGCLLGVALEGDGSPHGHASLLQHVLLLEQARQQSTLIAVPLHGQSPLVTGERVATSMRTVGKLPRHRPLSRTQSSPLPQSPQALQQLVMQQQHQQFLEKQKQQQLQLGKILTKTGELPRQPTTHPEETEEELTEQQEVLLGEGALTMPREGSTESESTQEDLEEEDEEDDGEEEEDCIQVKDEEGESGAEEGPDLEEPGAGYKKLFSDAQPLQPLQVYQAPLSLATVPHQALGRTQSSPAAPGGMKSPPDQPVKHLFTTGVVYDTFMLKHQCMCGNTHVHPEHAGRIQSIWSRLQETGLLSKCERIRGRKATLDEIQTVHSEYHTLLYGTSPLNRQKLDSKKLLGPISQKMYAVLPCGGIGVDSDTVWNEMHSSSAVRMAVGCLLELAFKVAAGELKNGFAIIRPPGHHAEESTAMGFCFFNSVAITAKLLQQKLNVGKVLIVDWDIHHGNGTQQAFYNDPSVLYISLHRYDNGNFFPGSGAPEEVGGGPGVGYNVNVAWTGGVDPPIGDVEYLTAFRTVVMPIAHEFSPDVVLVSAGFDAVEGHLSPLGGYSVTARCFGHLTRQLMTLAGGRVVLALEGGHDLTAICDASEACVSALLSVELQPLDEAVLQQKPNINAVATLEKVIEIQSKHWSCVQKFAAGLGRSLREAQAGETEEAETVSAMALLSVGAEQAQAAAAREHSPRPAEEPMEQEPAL

[2] = Cmax in C57BL/6 mouse brain at 25 mg/kg, ip after 6 hrs by LC/MS/MS analysis; format: ADME, organism-based; parameters: dose 25 mg/kg, route intraperitoneal
How it was run: (§1)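 Mice dosed intraperitoneally at 25 mg/kg. Brains and peripheral blood were collected at each point of a 6-point time course, three mice per time point. Compound concentration was measured in processed brain and blood samples. PK parameters were derived from the concentration-time profiles.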

Mus musculus [3] = assay: Half life in C57BL/6 mouse plasma at 25 mg/kg, ip after 0.5 to 24 hrs by LC/MS/MS analysis; format: ADME, organism-based; conditions: in vivo; how it was run: as §1
[4] = Tmax in C57BL/6 mouse brain at 25 mg/kg, ip after 0.5 to 24 hrs by LC/MS/MS analysis; format: ADME, organism-based; how it was run: as §1
[5] = Apparent clearance in C57BL/6 mouse plasma at 25 mg/kg, ip after 0.5 to 24 hrs by LC/MS/MS analysis; format: ADME, organism-based; how it was run: as §1
[6] = Cmax in C57BL/6 mouse brain at 25 mg/kg, ip after 24 hrs by LC/MS/MS analysis; format: ADME, organism-based; parameters: dose 25 mg/kg, route intraperitoneal; how it was run: as §1
[7] = Cmax in C57BL/6 mouse plasma at 25 mg/kg, ip after 0.5 hrs by LC/MS/MS analysis; format: ADME, organism-based; parameters: dose 25 mg/kg, route intraperitoneal; how it was run: as §1
[8] = molecular target: T1, Protein deacetylase HDAC6 (Homo sapiens, UniProt Q9UBN7); assay: Inhibition of human recombinant HDAC6 using acetyllysine tripeptide coupled with 7-amino-4-methylcoumarin as substrate by fluorescence assay
T1 sequence (Q9UBN7 whole entry): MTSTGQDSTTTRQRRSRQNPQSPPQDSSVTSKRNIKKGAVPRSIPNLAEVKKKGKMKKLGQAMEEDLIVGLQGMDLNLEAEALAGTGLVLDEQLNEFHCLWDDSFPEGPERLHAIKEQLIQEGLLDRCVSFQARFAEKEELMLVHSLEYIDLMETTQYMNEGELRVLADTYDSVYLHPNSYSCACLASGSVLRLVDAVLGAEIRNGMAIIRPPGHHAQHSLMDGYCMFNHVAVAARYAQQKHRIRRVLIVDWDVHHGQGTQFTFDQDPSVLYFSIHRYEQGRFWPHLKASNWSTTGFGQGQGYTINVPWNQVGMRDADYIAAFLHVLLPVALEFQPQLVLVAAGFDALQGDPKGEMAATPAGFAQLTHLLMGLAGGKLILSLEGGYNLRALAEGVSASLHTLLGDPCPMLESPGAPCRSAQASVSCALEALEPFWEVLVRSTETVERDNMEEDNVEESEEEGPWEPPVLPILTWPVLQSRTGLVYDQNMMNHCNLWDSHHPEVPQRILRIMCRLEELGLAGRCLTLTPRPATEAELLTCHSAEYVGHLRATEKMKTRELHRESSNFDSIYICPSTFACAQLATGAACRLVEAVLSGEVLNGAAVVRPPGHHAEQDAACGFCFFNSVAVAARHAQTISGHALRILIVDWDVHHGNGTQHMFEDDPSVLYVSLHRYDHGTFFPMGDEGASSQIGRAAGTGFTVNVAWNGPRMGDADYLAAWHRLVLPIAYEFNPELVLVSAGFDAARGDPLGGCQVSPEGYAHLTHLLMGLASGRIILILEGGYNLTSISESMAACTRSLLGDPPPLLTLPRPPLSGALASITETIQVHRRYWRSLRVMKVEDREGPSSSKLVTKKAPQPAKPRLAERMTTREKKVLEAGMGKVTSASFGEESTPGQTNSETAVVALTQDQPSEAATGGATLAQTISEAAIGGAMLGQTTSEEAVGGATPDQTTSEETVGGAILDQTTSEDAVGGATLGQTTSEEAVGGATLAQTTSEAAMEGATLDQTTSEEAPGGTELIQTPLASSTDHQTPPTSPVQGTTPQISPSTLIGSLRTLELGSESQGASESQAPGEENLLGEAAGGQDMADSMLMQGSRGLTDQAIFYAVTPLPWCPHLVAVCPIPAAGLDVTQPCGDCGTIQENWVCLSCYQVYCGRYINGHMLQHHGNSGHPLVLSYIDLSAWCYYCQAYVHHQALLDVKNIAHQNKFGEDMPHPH

[9] = Cmax in C57BL/6 mouse plasma at 25 mg/kg, ip after 1 hr by LC/MS/MS analysis; format: ADME, organism-based; parameters: dose 25 mg/kg, route intraperitoneal; how it was run: as §1
[10] = Cmax in C57BL/6 mouse plasma at 25 mg/kg, ip after 24 hrs by LC/MS/MS analysis; format: ADME, organism-based; parameters: dose 25 mg/kg, route intraperitoneal; how it was run: as §1
[11] = AUClast in C57BL/6 mouse plasma at 25 mg/kg, ip after 0.5 to 24 hrs by LC/MS/MS analysis; format: ADME, organism-based; how it was run: as §1
[12] = Tmax in C57BL/6 mouse plasma at 25 mg/kg, ip after 0.5 to 24 hrs by LC/MS/MS analysis; format: ADME, organism-based; how it was run: as §1
[13] = Cmax in C57BL/6 mouse plasma at 25 mg/kg, ip after 12 hrs by LC/MS/MS analysis; format: ADME, organism-based; parameters: dose 25 mg/kg, route intraperitoneal; how it was run: as §1
[14] = Ratio of drug level in brain to plasma in C57BL/6 mouse at 25 mg/kg, ip after 0.5 to 2 hrs by LC/MS/MS analysis; format: ADME, organism-based; conditions: brain and plasma, read-out: BPR
How it was run: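 Intraperitoneal dose of 25 mg/kg in mice, three animals per time point. Compound levels in processed brain and in peripheral blood were measured at matched times. Individual brain-to-plasma concentration ratios were calculated for the 0.5 to 2 h time points.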

[15] = Cmax in C57BL/6 mouse brain at 25 mg/kg, ip after 0.5 hrs by LC/MS/MS analysis; format: ADME, organism-based; parameters: dose 25 mg/kg, route intraperitoneal; how it was run: as §1
[16] = Cmax in C57BL/6 mouse plasma at 25 mg/kg, ip after 6 hrs by LC/MS/MS analysis; format: ADME, organism-based; parameters: dose 25 mg/kg, route intraperitoneal; how it was run: as §1
[17] = Cmax in C57BL/6 mouse brain at 25 mg/kg, ip after 1 hr by LC/MS/MS analysis; format: ADME, organism-based; parameters: dose 25 mg/kg, route intraperitoneal; how it was run: as §1
[18] = Inhibition of HDAC in mouse forebrain primary neurons assessed as acetylation of histone H3K9 after 24 hrs by immunofluorescence assay
[19] = Cmax in C57BL/6 mouse brain at 25 mg/kg, ip after 2 hrs by LC/MS/MS analysis; format: ADME, organism-based; parameters: dose 25 mg/kg, route intraperitoneal; how it was run: as §1
[20] = AUClast in C57BL/6 mouse brain at 25 mg/kg, ip after 0.5 to 24 hrs by LC/MS/MS analysis; format: ADME, organism-based; how it was run: as §1
[21] = Cmax in C57BL/6 mouse plasma at 25 mg/kg, ip after 2 hrs by LC/MS/MS analysis; format: ADME, organism-based; parameters: dose 25 mg/kg, route intraperitoneal; how it was run: as §1
[22] = AUCinfinity in C57BL/6 mouse plasma at 25 mg/kg, ip after 0.5 to 24 hrs by LC/MS/MS analysis; format: ADME, organism-based; parameters: dose 25 mg/kg, route intraperitoneal, time infinity; how it was run: as §1
[23] = Mean Residence time up to the last quantifiable time-point in C57BL/6 mouse plasma at 25 mg/kg, ip after 0.5 to 24 hrs by LC/MS/MS analysis; format: ADME, organism-based; how it was run: as §1
Mus musculus [24] = species: Mus musculus; assay: Inhibition of HDAC in mouse forebrain primary neurons assessed as acetylation of histone H3K9 at 1 to 10 uM after 24 hrs by immunofluorescence assay
How it was run: (§2)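 Mouse forebrain primary neuronal cultures (DIV13–14) treated 24 h at 1 and 10 μM, n=3. Cells fixed and immunostained for H3K9ac or H4K12ac; nuclear fluorescence intensity quantified by imaging. […] Mean ± SEM; unpaired t-test.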

Mus musculus [25] = species: Mus musculus; assay: Inhibition of HDAC in mouse forebrain primary neurons assessed as acetylation of histone H4K12 at 1 to 10 uM after 24 hrs by immunofluorescence assay; how it was run: as §2

Chain of Histone deacetylase 3 (O15379 whole entry): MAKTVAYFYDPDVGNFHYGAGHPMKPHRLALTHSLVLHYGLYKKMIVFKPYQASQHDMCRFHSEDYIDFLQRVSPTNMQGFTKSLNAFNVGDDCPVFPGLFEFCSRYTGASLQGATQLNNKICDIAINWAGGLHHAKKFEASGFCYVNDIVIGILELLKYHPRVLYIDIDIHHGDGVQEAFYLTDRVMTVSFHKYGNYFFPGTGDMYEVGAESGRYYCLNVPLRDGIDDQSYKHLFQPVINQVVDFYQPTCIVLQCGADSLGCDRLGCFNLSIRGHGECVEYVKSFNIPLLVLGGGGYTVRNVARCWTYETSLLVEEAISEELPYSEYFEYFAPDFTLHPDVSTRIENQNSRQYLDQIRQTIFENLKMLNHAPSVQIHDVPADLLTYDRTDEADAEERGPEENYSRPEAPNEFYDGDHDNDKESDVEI

## COc1ccc(Br)c(/C=N/NC(=O)CCCCCC(=O)NO)c1
Histone deacetylase 3
  pIC50: 8.92
Histone deacetylase 2
  pIC50: 8.30
Histone deacetylase 1
  pIC50: 9.22

## O=C(CCCCCC(=O)N/N=C/c1ccc(-c2cccnc2)cc1)NO
Histone deacetylase 3
  pIC50: 9.10
[1]
  inhibition: inactive
[2]
  Cmax: 13.5 nM
Mus musculus [3]
  t1/2: 1.28 h
[4]
  Tmax: 1 h
[5]
  CL/F: 217 mL/min/kg
Histone deacetylase 2
  pIC50: 7.97
[6]
  Cmax: 9.73 nM
[7]
  Cmax: 1670 nM
[8]
  pIC50: 9.30
[9]
  Cmax: 1900 nM
[10]
  Cmax: 3.72 nM
[11]
  AUC(0-t): 5.41 µM·h
[12]
  Tmax: 1 h
[13]
  Cmax: 6.45 nM
[14]
  Kp: 0.03
[15]
  Cmax: 75.7 nM
Histone deacetylase 1
  pIC50: 8.96
[16]
  Cmax: 14.9 nM
[17]
  Cmax: 79.1 nM
[18]
  pEC50: 6.85
[19]
  Cmax: 45.2 nM
[20]
  AUC(0-t): 0.12 µM·h
[21]
  Cmax: 1220 nM
[22]
  AUC(0-inf): 5.42 µM·h
[23]
  MRT: 1.6 h

## Cc1ccccc1-c1ccc(/C=N/NC(=O)CCCCCC(=O)NO)cc1
Histone deacetylase 3
  pIC50: 8.27
Histone deacetylase 2
  pIC50: 7.73
Histone deacetylase 1
  pIC50: 8.10

## O=C(CCCCC(=O)N/N=C/c1ccc(-c2ccccc2)cc1)NO
Histone deacetylase 3
  pIC50: 7.21
Histone deacetylase 2
  pIC50: 7.48
Mus musculus [24]
  inhibition: Active
Histone deacetylase 1
  pIC50: 7.72
Mus musculus [25]
  inhibition: Active

## O=C(CCCCCC(=O)N/N=C/c1ccc(-c2cccs2)cc1)NO
Histone deacetylase 3
  pIC50: 8.80
Histone deacetylase 2
  pIC50: 8.20
Histone deacetylase 1
  pIC50: 8.68

## COc1cc(O)cc(OC)c1/C=N/NC(=O)CCCCCC(=O)NO
Histone deacetylase 3
  pIC50: 7.59
Histone deacetylase 2
  pIC50: 6.97
Histone deacetylase 1
  pIC50: 7.50

## O=C(CCCCCC(=O)N/N=C/c1ccc(-c2ccccc2)cc1)NO
Histone deacetylase 3
  pIC50: 8.47
[1]
  inhibition: inactive
Histone deacetylase 2
  pIC50: 8.68
[8]
  pIC50: 9.22
[15]
  Cmax: 60 nM
Histone deacetylase 1
  pIC50: 8.85
[18]
  pEC50: 6.68

## O=C(CCCCCC(=O)N/N=C/c1ccc(-c2ccccn2)cc1)NO
Histone deacetylase 3
  pIC50: 8.85
Histone deacetylase 2
  pIC50: 8.16
Histone deacetylase 1
  pIC50: 8.64

## O=C(CCCCCC(=O)N/N=C/c1ccc(-c2cncnc2)cc1)NO
Histone deacetylase 3
  pIC50: 8.62
Histone deacetylase 2
  pIC50: 7.68
Histone deacetylase 1
  pIC50: 8.49

## O=C(CCCCCCC(=O)N/N=C/c1ccc(-c2ccccc2)cc1)NO
Histone deacetylase 3
  pIC50: 8.70
Histone deacetylase 2
  pIC50: 9.00
Mus musculus [24]
  inhibition: Active
Histone deacetylase 1
  pIC50: 9.15
Mus musculus [25]
  inhibition: Active

## O=C(CCCCCC(=O)N/N=C/c1ccc(-c2ccncc2)cc1)NO
Histone deacetylase 3
  pIC50: 8.74
Histone deacetylase 2
  pIC50: 7.85
Histone deacetylase 1
  pIC50: 8.51
